This is a sample that favours compounds with a hit; in the whole collection about 3.5% have one here.
RGS4 inh – RGS4 inhibitors, primary screen, cell-based, HEK293 M3R inducible RGS4, calcium flux; Fluo-4 calcium flux; hits give high values; triggered by carbachol at its EC20; B-score at 10 µM; 310,000 tested, 0.45% active;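 active = B-score, a plate-corrected calcium signal, over three deviations above library mean, with baseline fluorescence within five deviations of library mean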;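 also: RGS4 expression induced by doxycycline in cells with stable M3 receptor; B-score is computed from the integrated fluorescence ratio over baseline after carbachol; higher B-score means a larger calcium signal and so more RGS4 inhibition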
Target sequence (P49798 whole entry, looked up): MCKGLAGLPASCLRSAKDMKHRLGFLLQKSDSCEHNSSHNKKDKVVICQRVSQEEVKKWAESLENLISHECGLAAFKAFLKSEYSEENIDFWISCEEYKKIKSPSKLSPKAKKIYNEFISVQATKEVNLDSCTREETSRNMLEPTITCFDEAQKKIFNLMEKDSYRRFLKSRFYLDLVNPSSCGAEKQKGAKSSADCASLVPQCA
RGS4 pot – RGS4 potentiators or activators, primary screen, cell-based, HEK293 M3R inducible RGS4, calcium flux; B-score at 10 µM; AID 463111, 2010; 310,000 tested, 0.92% active; carbachol calcium flux Fluo4; hits give low values;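 active = B-score of the integrated calcium signal more than 4 SD below the library mean, with starting fluorescence not abnormally high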;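 also: negative B-score means reduced calcium response which marks RGS4 activation or potentiation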
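test system = HEK293 cells with stable M3R and inducible RGS4 | schedule = recording 10 s baseline at 1 Hz, 100 s post-agonist | technique = Fluo4-AM (2 µM) calcium-flux fluorescence, kinetic read | measure = Agonist-evoked peak-minus-minimum fluorescence over baseline, integrated ratio, B score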
MrgX1 allo act – positive allosteric modulators of MrgX1, primary screen, HEK293 cells, Fluo-4 calcium flux; Mas-related G-protein coupled receptor member X1 (Homo sapiens), Q96LB2; FDSS; hits give high values; B-score at 10 µM; 310,000 tested, 0.63% active;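 active = plate-corrected calcium response at least 3 library SD above typical, normal starting fluorescence, not activating the receptor alone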;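 also: compound read alongside a low EC10 to EC30 dose of BAM8-22 agonist; peak minus trough fluorescence over baseline measured at the second addition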
Target sequence (Q96LB2 whole entry, looked up): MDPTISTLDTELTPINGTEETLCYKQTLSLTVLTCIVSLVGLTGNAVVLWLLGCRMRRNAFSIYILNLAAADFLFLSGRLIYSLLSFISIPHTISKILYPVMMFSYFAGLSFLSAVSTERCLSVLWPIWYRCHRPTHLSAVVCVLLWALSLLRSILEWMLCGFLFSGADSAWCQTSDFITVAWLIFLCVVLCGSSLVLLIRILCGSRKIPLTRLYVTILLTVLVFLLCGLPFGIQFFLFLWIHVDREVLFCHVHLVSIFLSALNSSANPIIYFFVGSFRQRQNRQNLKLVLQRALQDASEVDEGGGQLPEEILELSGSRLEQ
MrgX1 antagonist – antagonists of human MrgX1 receptor, primary screen, HEK293 cells, Fluo-4 calcium flux; B-score at 10 µM; Mas-related G-protein coupled receptor member X1 (Homo sapiens), Q96LB2; AID 588676, 2011; 310,000 tested, 1.3% active; BAM8-22 antagonism; hits give low values;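 active = calcium-response B-score plate-corrected more than 3 library SD below zero, starting fluorescence within 5 deviations, no agonist response on first addition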;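 also: peak minus trough fluorescence over baseline after final BAM8-22 challenge near maximal dose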
MrgX1 agonist – agonists of human MrgX1 receptor, primary screen, HEK293 cells, Fluo-4 calcium flux | Mas-related G-protein coupled receptor member X1 (Homo sapiens), Q96LB2 | Fluo-4 calcium fluorescence, agonist mode; hits give high values | 310,000 tested, 0.44% active | B-score at 10 µM;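 active = calcium response B-score plate-corrected fluorescence ratio at least 3 library SD, with starting fluorescence B-score inside 5 SD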
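Material: HEK293 cells stably expressing human MrgX1 receptor | Quantity: 15,000 cells per well | Times: Cells plated overnight, dye loaded 0.5 h 37 °C, 0.5 h room temperature | Measured by: Kinetic Fluo-4 NW fluorescence of intracellular calcium | Control set: Positive and negative controls per plate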
RGS4 inh valid – enhanced carbachol calcium response, M3R/RGS4 cells, RGS4 inhibitor project, cell-based, validation screen, HEK293 M3R/RGS4, calcium flux | shares compounds with RGS4 inh | carbachol calcium Fluo-4 fluorescence; carbachol added at its EC20; 0 = buffer wells, 100 = carbachol control | calcium response, % at 10 µM | 1,700 tested, 65% active | AID 492999, 2010;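 active = duplicate-averaged calcium response above the buffer-only control mean plus 5 SD of those controls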;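 also: integrated fluorescence ratio F max minus min over baseline F0; higher response in RGS4-induced cells means RGS4 inhibition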
M3R Ca ctr – carbachol calcium response in non-induced M3R cells, confirmation, counter-screen for RGS4 inhibitor project, cell-based, HEK293 M3R; AID 493000, 2010; shares compounds with RGS4 inh; 1,900 tested, 20% active; activity (percent), % at 10 µM; carbachol calcium Fluo-4; submaximal (EC20) carbachol stimulus; buffer wells 0%, carbachol control wells 100%; call rule not given here;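 also: RGS4 induction absent so cells express M3R without RGS4; higher means more calcium signal and flags a non-specific hit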
M3R basal Ca ctr – second RGS4 inhibitor counter-screen in uninduced cells lacking carbachol; AID 493001; calcium response (agonist-mode artifact), % at 10 µM; 1,900 tested, 22% active; shares compounds with RGS4 inh; HEK293 M3R/RGS4 non-induced, Fluo-4 calcium, no carbachol; normalised: buffer wells 0%, carbachol wells 100%;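 active = duplicate-averaged calcium rise in uninduced cells above buffer wells' mean plus 5 SD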
Active calls of the source: *.

Screening O=c1[nH]c2ccc(Br)cc2c(-c2ccccc2)c1CN1CCOCC1 returned RGS4 inh 7.5*, RGS4 pot inactive, MrgX1 allo act inactive, MrgX1 antagonist inactive, MrgX1 agonist inactive, RGS4 inh valid 19%*, M3R Ca ctr 48%* and M3R basal Ca ctr inactive.
Cc1ccccc1C1CC(c2ccccc2OC(F)F)Nc2ncnn21 (configuration not stated) was read as RGS4 inh 5.3*, RGS4 pot inactive, MrgX1 allo act inactive, MrgX1 antagonist inactive, MrgX1 agonist inactive, RGS4 inh valid 11%*, M3R Ca ctr inactive and M3R basal Ca ctr inactive.
Screening O=C(Nc1cc(C(F)(F)F)ccc1N1CCOCC1)c1n[nH]c(=O)c2ccccc12 returned RGS4 inh 7.5*, RGS4 pot inactive, MrgX1 allo act inactive, MrgX1 antagonist inactive, MrgX1 agonist inactive, RGS4 inh valid 24%*, M3R Ca ctr inactive and M3R basal Ca ctr inactive.
`CNC(=O)c1nnsc1S(=O)c1ccc(Cl)cc1` (configuration not stated) gave RGS4 inh 7.3*, RGS4 pot inactive, RGS4 inh valid 30%*, M3R Ca ctr inactive and M3R basal Ca ctr 14%*.
Screening O=C(NCC1OCCCN1S(=O)(=O)c1ccc(F)cc1)C(=O)NC1CCCC1 (configuration not stated) returned RGS4 inh inactive, RGS4 pot inactive, MrgX1 allo act inactive, MrgX1 antagonist inactive, MrgX1 agonist inactive, RGS4 inh valid inactive, M3R Ca ctr inactive and M3R basal Ca ctr inactive.
`CC(NC(=O)/C(C#N)=C/c1ccc([N+](=O)[O-])o1)c1ccccc1` (configuration not stated) gave RGS4 inh 6.2*, RGS4 pot inactive, MrgX1 allo act inactive, MrgX1 antagonist inactive, MrgX1 agonist inactive, RGS4 inh valid 16%*, M3R Ca ctr inactive and M3R basal Ca ctr 8.5%*.
Screening Cc1ccc(S(=O)(=O)NC(C(=O)Oc2ccc3ccc(=O)oc3c2)c2ccccc2)cc1 (configuration not stated) returned RGS4 inh inactive, RGS4 pot inactive, MrgX1 allo act inactive, MrgX1 antagonist inactive and MrgX1 agonist inactive.
Screening Nc1ncnc2c1ncn2[C@@H]1O[C@H](CO)C[C@@H]1O returned RGS4 inh inactive, RGS4 pot inactive, MrgX1 allo act inactive, MrgX1 antagonist inactive and MrgX1 agonist inactive.
Screening Cc1ccc(N2CC(C(=O)OCC(=O)c3ccc([N+](=O)[O-])cc3)CC2=O)cc1 (configuration not stated) returned RGS4 inh inactive, RGS4 pot inactive, MrgX1 allo act inactive, MrgX1 antagonist inactive and MrgX1 agonist inactive.
Screening COc1ccc(Cl)cc1C(=O)OCC(=O)N(C)CC(=O)Nc1ccc(F)cc1 returned RGS4 inh inactive, RGS4 pot inactive, MrgX1 allo act inactive, MrgX1 antagonist inactive and MrgX1 agonist inactive.
Screening CCNC(=S)N/N=C/c1ccc(OCC(=O)Nc2ccc(OC)cc2)c(OC)c1 returned RGS4 inh inactive, RGS4 pot inactive, MrgX1 allo act inactive, MrgX1 antagonist inactive and MrgX1 agonist inactive.
`O=Nc1c(O)n(Cc2ccc(Cl)c(Cl)c2)c2ccccc12` gave RGS4 inh 15*, RGS4 pot inactive, MrgX1 allo act inactive, MrgX1 antagonist inactive, MrgX1 agonist inactive, RGS4 inh valid 16%*, M3R Ca ctr 39%* and M3R basal Ca ctr inactive.
For Cc1ccc(S[C@@H](CCN2CC[C@H](C(C)(C)C)CCC2=O)c2ccccc2)cc1 the results were RGS4 inh inactive, RGS4 pot inactive, MrgX1 allo act inactive, MrgX1 antagonist inactive and MrgX1 agonist inactive.
COC(=O)c1ccc(N2NC(=O)/C(=C/c3cc(OC)c(O)c(OC)c3)C2=O)cc1 was read as RGS4 inh inactive, RGS4 pot inactive, MrgX1 allo act inactive, MrgX1 antagonist inactive, MrgX1 agonist inactive, RGS4 inh valid inactive, M3R Ca ctr inactive and M3R basal Ca ctr 30%*.
`Cc1ccc(-c2cc(-c3ccccc3)c(C#N)c(N)n2)o1` gave RGS4 inh 7.7*, RGS4 pot inactive, MrgX1 allo act inactive, MrgX1 antagonist inactive, MrgX1 agonist inactive, RGS4 inh valid 5.5%*, M3R Ca ctr inactive and M3R basal Ca ctr inactive.
`COc1cccc(C(=O)C2CCCN(C/C=C/c3ccccc3OC)C2)c1` (configuration not stated) gave RGS4 inh inactive, RGS4 pot inactive, MrgX1 allo act inactive, MrgX1 antagonist inactive and MrgX1 agonist inactive.
`O=C1OC(c2ccccc2)c2ccc3ccccc3c21` (configuration not stated) gave RGS4 inh inactive, RGS4 pot inactive, MrgX1 allo act inactive, MrgX1 antagonist inactive and MrgX1 agonist inactive.
CCCCC1=CC2=C(c3ccco3)C(=O)C(C)(OC(=O)c3ccc(OC)cc3)C(=O)C2=CN1CCCOC(C)C (configuration not stated) was read as RGS4 inh inactive, RGS4 pot inactive, MrgX1 allo act inactive, MrgX1 antagonist inactive, MrgX1 agonist inactive, RGS4 inh valid inactive, M3R Ca ctr inactive and M3R basal Ca ctr inactive.
COc1ccc2cc(C(=O)N3CCN(c4ccc(F)cc4)CC3)[nH]c2c1 was read as RGS4 inh inactive, RGS4 pot inactive, MrgX1 allo act inactive, MrgX1 antagonist inactive and MrgX1 agonist inactive.
For COc1cc(OC)cc(C(=O)/C=C2\Sc3ccccc3N2C)c1 the results were RGS4 inh inactive, RGS4 pot inactive, MrgX1 allo act inactive, MrgX1 antagonist inactive and MrgX1 agonist inactive.
Screening COC(=O)c1sc(NC(=O)CSc2nc3cccnc3n2C)nc1C returned RGS4 inh inactive, RGS4 pot inactive, MrgX1 allo act inactive, MrgX1 antagonist inactive and MrgX1 agonist inactive.
`CCOC(=O)Cc1csc(NC(=O)c2cccc(Cl)c2)n1` gave RGS4 inh inactive, RGS4 pot inactive, MrgX1 allo act inactive, MrgX1 antagonist inactive and MrgX1 agonist inactive.
`COc1ccc([N+](=O)[O-])cc1NC(=O)C1C2C=CC(C2)C1C(=O)O` (configuration not stated) gave RGS4 inh inactive, RGS4 pot inactive, MrgX1 allo act inactive, MrgX1 antagonist inactive and MrgX1 agonist inactive.

Screens (PubChem BioAssay)
